Consider 3 molecules from ChEMBL document CHEMBL4014350, “Alkoxyurea-Based Histone Deacetylase Inhibitors Increase Cisplatin Potency in Chemoresistant Cancer Cell Lines” (J Med Chem, 2017).

Structures are written as SMILES. Active and inactive are the calls of the source. The calls are words filed in the database; no cut-off is given here.

The test system of test [1] is CAL-27. In words: Potentiation of 0.316 uM cisplatin-induced cytotoxicity against human CAL27 cells assessed as decrease in cell viability by measuring combination index at 700 uM preincubated for 48 hrs followed by cisplatin treatment measured after 72 hrs by MTT assay. Format: functional. The settings on record: in the assay text read “at 700 nM” for “at 700 uM”. In short, it runs like this: (§1)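 Cal27 and cisplatin-resistant Cal27CisR cells were preincubated with the HDAC inhibitor for 48 h, then given cisplatin in combination. Viability was read by MTT after 72 h. The combination index was computed by the Chou–Talalay method: CI > 1 is antagonism, CI = 1 is additive, and CI < 0.9 is synergism. Points with fraction affected below 0.20 were flagged.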
Background: Tetrazolium assays rely on reduction of a dye to a coloured formazan, in cell work by metabolically active cells.

Test [2] relates to CAL-27. In words: Potentiation of 5 uM cisplatin-induced cytotoxicity against human CAL27 cells assessed as decrease in cell viability by measuring combination index at 300 uM preincubated for 48 hrs followed by cisplatin treatment measured after 72 hrs by MTT assay. The settings on record: in the assay text read “at 300 nM” for “at 300 uM”. The test is classed as functional. Summed up: (§2)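 HDAC inhibitor was added 48 h before cisplatin, then cells were exposed to cisplatin for 72 h and viability was read by MTT assay. Combination index was computed by the Chou–Talalay method: CI > 1 is antagonism, CI = 1 additive, CI < 0.9 synergism. Points with fraction affected below 0.20 were flagged.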

Test [3] relates to CAL-27. Nature of the test: Potentiation of 2 uM cisplatin-induced cytotoxicity against human CAL27 cells assessed as decrease in cell viability by measuring combination index at 100 uM preincubated for 48 hrs followed by cisplatin treatment measured after 72 hrs by MTT assay. The test is classed as functional. The settings on record: in the assay text read “at 100 nM” for “at 100 uM”. In short, it runs like this: as §2

Test [4] concerns CAL-27. Nature of the test: Potentiation of 0.5 uM cisplatin-induced cytotoxicity against human CAL27 cells assessed as decrease in cell viability by measuring combination index at 100 uM preincubated for 48 hrs followed by cisplatin treatment measured after 72 hrs by MTT assay. The settings on record: in the assay text read “at 100 nM” for “at 100 uM”. The test is classed as functional. Summed up: as §1

For test [5], the system named is CAL-27. Nature of the test: Potentiation of 0.316 uM cisplatin-induced cytotoxicity against human CAL27 cells assessed as decrease in cell viability by measuring combination index at 400 uM preincubated for 48 hrs followed by cisplatin treatment measured after 72 hrs by MTT assay. The test is classed as functional. The settings on record: in the assay text read “at 400 nM” for “at 400 uM”. Summed up:
as §1

The test system of test [6] is CAL-27. In words: Potentiation of 1 uM cisplatin-induced cytotoxicity against human CAL27 cells assessed as decrease in cell viability by measuring combination index at 400 uM preincubated for 48 hrs followed by cisplatin treatment measured after 72 hrs by MTT assay. The test is classed as functional. Summed up: as §2
For test [7], the target named is T1, Histone deacetylase 1/6 (Homo sapiens) (UniProt Q13547+Q9UBN7). In words: Inhibition of HDAC1/HDAC6 in human Cal27CisR cells assessed as potentiation of 3.16 uM cisplatin-induced cytotoxicity by measuring combination index at 200 uM preincubated for 48 hrs followed by cisplatin treatment measured after 72 hrs by MTT assay. Format: cell-based. Summed up:
(§3)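 Cal27CisR cells preincubated 48 h with the HDAC inhibitor, then exposed to cisplatin for 72 h. Viability read by MTT. Combination index calculated by the Chou–Talalay method: CI > 1 antagonism, CI = 1 additive, CI < 0.9 synergism. Points with fraction affected below 0.20 are flagged. Values are the mean of three experiments.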

Test [8] concerns the target T1, Histone deacetylase 1/6 (Homo sapiens). In words: Inhibition of HDAC1/HDAC6 in human Cal27CisR cells assessed as potentiation of 1 uM cisplatin-induced cytotoxicity by measuring combination index at 1500 uM preincubated for 48 hrs followed by cisplatin treatment measured after 72 hrs by MTT assay. Format: cell-based. In short, it runs like this:
as §3

The target is the same in test [9]. Nature of the test: Inhibition of HDAC1/HDAC6 in human Cal27CisR cells assessed as potentiation of 5 uM cisplatin-induced cytotoxicity by measuring combination index at 900 uM preincubated for 48 hrs followed by cisplatin treatment measured after 72 hrs by MTT assay. Format: cell-based. Summed up:
as §1

Test [10] has the same target. Nature of the test: Inhibition of HDAC1/HDAC6 in human Cal27CisR cells assessed as potentiation of 1 uM cisplatin-induced cytotoxicity by measuring combination index at 2000 uM preincubated for 48 hrs followed by cisplatin treatment measured after 72 hrs by MTT assay. Format: cell-based. Summed up: as §3
For test [11] the target is unchanged. Nature of the test: Inhibition of HDAC1/HDAC6 in human Cal27CisR cells assessed as potentiation of cisplatin-induced apoptosis at 1 uM preincubated for 48 hrs followed by cisplatin treatment for 6 hrs measured after 24 hrs by propidium iodide dye-based flow cytometry (reference value: 20.3%). Format: cell-based. On the set-up: scale not given: the % may be the effect or the level left.

Test [12] concerns CAL-27. In words: Potentiation of 2 uM cisplatin-induced cytotoxicity against human CAL27 cells assessed as decrease in cell viability by measuring combination index at 2000 uM preincubated for 48 hrs followed by cisplatin treatment measured after 72 hrs by MTT assay. Format: functional. As to conditions: in the assay text read “at 2000 nM” for “at 2000 uM”. Summed up:
as §2

Test [13] has as its system CAL-27. In words: Potentiation of 0.5 uM cisplatin-induced cytotoxicity against human CAL27 cells assessed as decrease in cell viability by measuring combination index at 1000 uM preincubated for 48 hrs followed by cisplatin treatment measured after 72 hrs by MTT assay. The test is classed as functional. Summed up: as §1
The test system of test [14] is CAL-27. Nature of the test: Potentiation of 0.5 uM cisplatin-induced cytotoxicity against human CAL27 cells assessed as decrease in cell viability by measuring combination index at 900 uM preincubated for 48 hrs followed by cisplatin treatment measured after 72 hrs by MTT assay. The test is classed as functional. Summed up: as §1
Test [15] deals with T1, Histone deacetylase 1/6 (Homo sapiens). In words: Inhibition of HDAC1/HDAC6 in human Cal27CisR cells assessed as potentiation of 20 uM cisplatin-induced cytotoxicity by measuring combination index at 900 nM preincubated for 48 hrs followed by cisplatin treatment measured after 72 hrs by MTT assay.
The target is the same in test [16]. Nature of the test: Inhibition of HDAC1/HDAC6 in human Cal27CisR cells assessed as potentiation of 1 uM cisplatin-induced cytotoxicity by measuring combination index at 900 uM preincubated for 48 hrs followed by cisplatin treatment measured after 72 hrs by MTT assay. Format: cell-based. In short, it runs like this: as §3
Test [17] has the same target. Nature of the test: Inhibition of HDAC1/HDAC6 in human Cal27CisR cells assessed as potentiation of 3.16 uM cisplatin-induced cytotoxicity by measuring combination index at 900 nM preincubated for 48 hrs followed by cisplatin treatment measured after 72 hrs by MTT assay.
For test [18] the target is unchanged. In words: Inhibition of HDAC1/HDAC6 in human Cal27CisR cells assessed as potentiation of 10 uM cisplatin-induced cytotoxicity by measuring combination index at 900 nM preincubated for 48 hrs followed by cisplatin treatment measured after 72 hrs by MTT assay.
In test [19] the test system is CAL-27. In words: Potentiation of 1 uM cisplatin-induced cytotoxicity against human CAL27 cells assessed as decrease in cell viability by measuring combination index at 1500 uM preincubated for 48 hrs followed by cisplatin treatment measured after 72 hrs by MTT assay. Format: functional. The settings on record: in the assay text read “at 1500 nM” for “at 1500 uM”. Summed up:
as §1

A further test deals with Cal27CisR. Nature of the test: Induction of apoptosis in human Cal27CisR cells at 0.5 uM for 48 hrs by propidium iodide dye-based flow cytometry. Format: functional, cell-based. Background: In flow cytometry, cells or beads pass a laser one at a time.

T1 sequence (Q13547 whole entry, looked up): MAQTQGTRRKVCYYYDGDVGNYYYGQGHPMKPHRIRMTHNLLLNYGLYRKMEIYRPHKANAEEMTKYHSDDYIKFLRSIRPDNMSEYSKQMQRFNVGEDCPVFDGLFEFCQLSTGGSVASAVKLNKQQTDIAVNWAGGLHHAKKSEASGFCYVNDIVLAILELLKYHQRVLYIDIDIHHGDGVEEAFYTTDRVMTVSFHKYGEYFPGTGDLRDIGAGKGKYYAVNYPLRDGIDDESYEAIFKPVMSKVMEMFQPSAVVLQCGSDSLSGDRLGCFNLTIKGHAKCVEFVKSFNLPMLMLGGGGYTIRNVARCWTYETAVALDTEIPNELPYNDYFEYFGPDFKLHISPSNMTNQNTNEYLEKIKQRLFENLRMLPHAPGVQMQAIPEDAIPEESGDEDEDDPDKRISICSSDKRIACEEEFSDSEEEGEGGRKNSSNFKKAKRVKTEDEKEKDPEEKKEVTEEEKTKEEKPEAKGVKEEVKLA
T1 sequence (Q9UBN7 whole entry, looked up): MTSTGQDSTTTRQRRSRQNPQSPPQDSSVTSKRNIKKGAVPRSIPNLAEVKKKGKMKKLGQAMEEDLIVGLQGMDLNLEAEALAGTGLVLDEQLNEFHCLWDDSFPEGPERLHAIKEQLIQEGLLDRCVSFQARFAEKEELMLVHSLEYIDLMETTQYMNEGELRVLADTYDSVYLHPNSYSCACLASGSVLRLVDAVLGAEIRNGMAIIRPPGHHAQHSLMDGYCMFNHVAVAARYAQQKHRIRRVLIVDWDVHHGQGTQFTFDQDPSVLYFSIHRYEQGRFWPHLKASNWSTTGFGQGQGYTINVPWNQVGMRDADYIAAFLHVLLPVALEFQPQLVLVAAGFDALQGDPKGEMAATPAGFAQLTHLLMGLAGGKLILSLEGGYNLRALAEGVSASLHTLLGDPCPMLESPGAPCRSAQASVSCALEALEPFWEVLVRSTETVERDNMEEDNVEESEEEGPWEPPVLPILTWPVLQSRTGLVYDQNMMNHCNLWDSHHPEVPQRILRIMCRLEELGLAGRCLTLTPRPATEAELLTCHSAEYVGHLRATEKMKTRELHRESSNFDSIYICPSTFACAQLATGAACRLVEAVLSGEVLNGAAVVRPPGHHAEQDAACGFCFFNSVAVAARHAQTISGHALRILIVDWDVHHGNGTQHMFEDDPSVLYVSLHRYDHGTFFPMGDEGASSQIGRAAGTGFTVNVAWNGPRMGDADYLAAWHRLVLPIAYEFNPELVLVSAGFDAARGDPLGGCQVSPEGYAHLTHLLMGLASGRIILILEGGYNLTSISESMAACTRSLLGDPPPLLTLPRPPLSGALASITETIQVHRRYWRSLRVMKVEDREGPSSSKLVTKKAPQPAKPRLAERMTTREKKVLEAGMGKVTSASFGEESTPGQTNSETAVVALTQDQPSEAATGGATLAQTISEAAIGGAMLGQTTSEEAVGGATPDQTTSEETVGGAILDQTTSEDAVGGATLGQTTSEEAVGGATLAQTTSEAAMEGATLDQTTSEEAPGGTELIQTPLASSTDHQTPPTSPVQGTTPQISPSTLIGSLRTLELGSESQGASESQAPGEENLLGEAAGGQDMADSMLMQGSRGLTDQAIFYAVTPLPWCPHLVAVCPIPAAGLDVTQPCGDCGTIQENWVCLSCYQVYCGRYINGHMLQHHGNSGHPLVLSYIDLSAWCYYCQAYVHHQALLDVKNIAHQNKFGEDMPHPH

`COc1cc(NC(=O)NOCCCCCC(=O)NO)c2nc(OC)cc(C)c2c1`: the CI with CAL-27 [1] is 0.82; in the test on CAL-27 [2] it was 0.32; in the test with CAL-27 [3] it was 0.31; in the test with CAL-27 [4] it was below 0.2; in the test with CAL-27 [5], 0.97; in the test on CAL-27 [6] it was 0.51. The CI in test [7] was found to be 0.87.

On to `COc1cc(NC(=O)NOCCCCCC(=O)NO)c2nccc(C)c2c1`, for which the CI with CAL-27 [1] was 0.68; in the test with CAL-27 [2], 0.25; in the test on CAL-27 [4], below 0.2; with CAL-27 [5], below 0.2; with CAL-27 [6] it was 0.39; in test [7], below 0.2.

`COc1cc(NC(=O)NOCCCCCC(=O)NO)c2ncccc2c1`: the CI in test [8] came out at 1; in [9] it was 0.52; in test [10], 0.82; in the test on CAL-27 [12], 0.7; in the test with CAL-27 [13] it was 0.67; in the test on CAL-27 [14], 0.6. The CI in [15] is 0.49; in test [16] it was below 0.2; in test [17], 0.79; in [18], 0.43; in the test on CAL-27 [19] it was 0.64. Also, in [11], the Activity was 56.3%. Moreover, the result in the test with Cal27CisR was inactive.
